Experimental data as given in ChEMBL document CHEMBL1667819, “Aminopyridinecarboxamide-based inhaled IKK-2 inhibitors for asthma and COPD: Structure-activity relationship” (Bioorg Med Chem, 2011).

What was measured:
[1] = Half life in human liver microsomes
PBMC = test: Inhibition of LPS-stimulated TNFalpha release in human PBMC; type: functional, cell-based
Summary of the method: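 PBMC were Ficoll-isolated from heparinized blood of healthy donors and plated at 2.5 × 10⁵ cells/well in RPMI 1640 with 5% FBS and penicillin–streptomycin. Cells were preincubated with compound for 1 h, then stimulated with LPS (20 ng/ml) for 16 h. Supernatant TNFα was measured by ELISA, and IC50 is the mean of ≥3 experiments.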

[2] = target: T1, Inhibitor of nuclear factor kappa-B kinase subunit beta (Homo sapiens) (UniProt O14920); test: Binding affinity to human recombinant IKK2 assessed as half life
T1 sequence (whole entry): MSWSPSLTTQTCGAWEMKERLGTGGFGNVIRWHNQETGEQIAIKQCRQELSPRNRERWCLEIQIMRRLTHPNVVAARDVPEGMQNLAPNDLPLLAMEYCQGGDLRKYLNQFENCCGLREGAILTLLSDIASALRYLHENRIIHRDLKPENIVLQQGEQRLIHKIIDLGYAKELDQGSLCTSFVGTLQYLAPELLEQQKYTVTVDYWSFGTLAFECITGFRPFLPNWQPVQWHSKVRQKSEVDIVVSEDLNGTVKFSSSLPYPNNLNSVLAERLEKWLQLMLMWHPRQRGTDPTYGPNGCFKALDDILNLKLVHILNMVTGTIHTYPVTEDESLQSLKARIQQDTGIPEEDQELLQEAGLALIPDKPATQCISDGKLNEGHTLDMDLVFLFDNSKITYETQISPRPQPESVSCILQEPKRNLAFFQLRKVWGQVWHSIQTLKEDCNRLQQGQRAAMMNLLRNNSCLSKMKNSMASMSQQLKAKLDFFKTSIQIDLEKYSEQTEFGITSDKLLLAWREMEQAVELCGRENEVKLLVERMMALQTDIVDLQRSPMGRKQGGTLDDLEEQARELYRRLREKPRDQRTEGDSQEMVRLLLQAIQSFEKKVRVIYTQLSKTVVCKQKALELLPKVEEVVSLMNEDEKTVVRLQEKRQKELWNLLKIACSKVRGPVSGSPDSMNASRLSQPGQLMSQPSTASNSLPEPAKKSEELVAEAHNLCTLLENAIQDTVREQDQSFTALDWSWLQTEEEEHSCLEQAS

[3] = target: Voltage-gated inwardly rectifying potassium channel KCNH2 (Homo sapiens, UniProt Q12809); test: Displacement of dofetilide from human ERG transfected in HEK293 cells by fluorescence polarization assay
Chain of Voltage-gated inwardly rectifying potassium channel KCNH2 (Q12809 whole entry): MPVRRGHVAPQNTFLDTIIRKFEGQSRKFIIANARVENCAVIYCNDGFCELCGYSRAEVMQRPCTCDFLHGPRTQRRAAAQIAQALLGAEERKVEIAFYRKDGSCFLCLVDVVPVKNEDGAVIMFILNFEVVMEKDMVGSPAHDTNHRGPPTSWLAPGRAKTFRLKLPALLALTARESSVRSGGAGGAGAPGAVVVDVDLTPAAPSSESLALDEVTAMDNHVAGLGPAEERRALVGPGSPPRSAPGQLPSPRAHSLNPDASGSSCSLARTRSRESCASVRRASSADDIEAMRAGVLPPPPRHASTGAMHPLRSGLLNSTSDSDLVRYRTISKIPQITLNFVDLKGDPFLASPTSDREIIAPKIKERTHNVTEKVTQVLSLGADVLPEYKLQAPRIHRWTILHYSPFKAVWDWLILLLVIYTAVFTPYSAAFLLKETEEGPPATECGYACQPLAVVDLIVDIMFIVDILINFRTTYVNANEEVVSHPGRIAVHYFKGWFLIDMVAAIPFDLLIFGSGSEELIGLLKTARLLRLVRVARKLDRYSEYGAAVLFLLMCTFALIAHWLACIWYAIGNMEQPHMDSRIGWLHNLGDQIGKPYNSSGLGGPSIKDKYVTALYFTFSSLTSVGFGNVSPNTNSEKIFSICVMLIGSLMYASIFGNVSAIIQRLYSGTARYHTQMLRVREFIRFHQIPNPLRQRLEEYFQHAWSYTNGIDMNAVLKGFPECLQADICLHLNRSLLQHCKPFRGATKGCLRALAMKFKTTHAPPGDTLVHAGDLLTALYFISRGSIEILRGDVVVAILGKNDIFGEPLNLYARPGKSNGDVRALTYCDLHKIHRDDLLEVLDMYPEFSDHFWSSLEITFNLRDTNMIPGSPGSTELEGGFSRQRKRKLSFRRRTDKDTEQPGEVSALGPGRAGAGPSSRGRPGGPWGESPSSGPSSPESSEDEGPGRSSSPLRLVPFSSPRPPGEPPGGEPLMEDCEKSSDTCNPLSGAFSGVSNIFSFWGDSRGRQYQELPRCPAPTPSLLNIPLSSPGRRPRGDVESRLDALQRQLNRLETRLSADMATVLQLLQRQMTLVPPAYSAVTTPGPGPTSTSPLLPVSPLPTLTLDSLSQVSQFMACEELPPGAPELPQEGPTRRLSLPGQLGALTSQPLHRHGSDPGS
Summary of the method: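 Competition binding used membranes from HEK-293 cells transfected with hERG. Test compound competed with Cy3B-tagged N-desmethyl dofetilide for channel binding, with fluorescence polarization read-out. Values are given as % of effect.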

[4] = target: T2, Inhibitor of nuclear factor kappa-B kinase subunit beta (Homo sapiens, UniProt O14920); test: Inhibition of human recombinant IKK2
T2 sequence (O14920 whole entry): T1 sequence (whole entry)

[5] = target: T1, Inhibitor of nuclear factor kappa-B kinase subunit beta (Homo sapiens); test: Binding affinity to human IKK2 in PBMC assessed as half life by cell-based assay
Summary of the method: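 Cryopreserved PBMC were thawed and plated, then exposed to compound for 1 h. Compound was removed by four spin-and-aspirate washes, and an unwashed plate served as control. Loss of inhibition after washout gave the cellular half-life.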

SMILES | half-life ([1]; liver microsomes) | IC50 (PBMC) | T1/2 [2] | inhibition (INH) [3] | IC50 [4] | T1/2 [5] | half-life ([1]; microsomes)
NC(=O)Cn1cc(CN2CCN(c3cc(C(=O)Nc4ccc5c(c4)-c4c(c(C(N)=O)nn4-c4ccc(F)cc4)CC5)c(Cl)cn3)CC2)cn1 | 58 min | 7 nM | 5 h | 38% | 0.9 nM | < 4 h | 
NC(=O)c1nn(-c2ccc(F)cc2)c2c1CCc1ccc(NC(=O)c3cc(N4CCN(Cc5cnn(CCCO)c5)CC4)ncc3Cl)cc1-2 |  | 15 nM | 5 h | 49% | 2.2 nM | > 4 h | 9 min
COCCNC(=O)Cn1cc(CN2CCN(c3cc(C(=O)Nc4ccc5c(c4)-c4c(c(C(N)=O)nn4-c4ccc(F)cc4)CC5)c(Cl)cn3)CC2)cn1 | 3 min | 10 nM | 6 h | 58% | 1.3 nM | > 4 h | 
CSCCNC(=O)Cn1cc(CN2CCN(c3cc(C(=O)Nc4ccc5c(c4)-c4c(c(C(N)=O)nn4-c4ccc(F)cc4)CC5)c(Cl)cn3)CC2)cn1 | 3 min | 10 nM | 4 h | 98% | 2.5 nM | 4 h | 
CCOC(=O)Cn1cc(CN2CCN(c3cc(C(=O)Nc4ccc5c(c4)-c4c(c(C(N)=O)nn4-c4cccc(F)c4)CC5)c(Cl)cn3)CC2)cn1 | 3 min | 9 nM | 5 h | 78% | 5 nM | > 4 h | 
NC(=O)c1nn(-c2ccc(F)cc2)c2c1CCc1ccc(NC(=O)c3cc(N4CCN(Cc5cnn(CC(=O)NCCO)c5)CC4)ncc3Cl)cc1-2 |  | 9 nM | 5 h | 12% | 1 nM | < 4 h | 120 min
